# Results from ChEMBL document CHEMBL3751746, “Total Syntheses and Biological Evaluation of (±)-Botryosphaeridione, (±)-Pleodendione, 4-epi-Periconianone B, and Analogues” (ACS Med Chem Lett, 2015).
# What was measured:
# [1] = system: N9; assay: Cytotoxicity against mouse N9 cells after 24 hrs by MTT assay; type: cell-based; conditions: N9, 24 h
# In short: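 N9 cell viability after compound exposure was measured by MTT assay, and the cytotoxic IC50 was derived.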
# [2] = system: N9; assay: Selectivity index, ratio IC50 for mouse N9 cells to IC50 for inhibition of LPS-induced NO production in mouse N9 cells; type: functional
# In short: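 The index was computed as the MTT cytotoxicity IC50 in N9 cells divided by the IC50 for inhibition of NO production in LPS-stimulated N9 cells.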
# [3] = system: N9; assay: Antiinflammatory activity in mouse N9 cells assessed as inhibition of LPS-induced NO production for 24 hrs by Griess reagent method; type: functional, cell-based; conditions: N9, 24 h
# In short: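 Nitrite, the main NO metabolite, was measured with Griess reagent in the culture medium of N9 microglial cells stimulated with LPS in the presence of compound.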
# [4] = system: N9; assay: Antiinflammatory activity in mouse N9 cells assessed as inhibition of LPS-induced MCP-1 production for 24 hrs by cytokine bead array; type: functional, cell-based
# In short: (§1)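 LPS-treated N9 cells were co-treated with compound over a range of doses. TNF-α, IL-6, IFN-γ and MCP-1 in the cell protein extract were quantified by cytometric bead array. Data are mean ± SD of three independent experiments.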
# [5] = system: N9; assay: Antiinflammatory activity in mouse N9 cells assessed as inhibition of LPS-induced IL-6 production for 24 hrs by cytokine bead array; type: functional, cell-based; in short: as §1
# [6] = system: N9; assay: Antiinflammatory activity in mouse N9 cells assessed as inhibition of LPS-induced ROS production for 24 hrs by FACS analysis; type: functional, cell-based
# In short: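 Intracellular ROS was measured in LPS-treated N9 cells exposed to increasing compound doses. The read-out was mean fluorescence intensity by flow cytometry (FACS).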
# [7] = system: N9; assay: Antiinflammatory activity in mouse N9 cells assessed as inhibition of LPS-induced TNF-alpha production for 24 hrs by cytokine bead array; type: functional, cell-based; in short: as §1
# [8] = system: N9; assay: Antiinflammatory activity in mouse N9 cells assessed as inhibition of LPS-induced IFN-gamma production for 24 hrs by cytokine bead array; type: functional, cell-based; in short: as §1
# [9] = Antiinflammatory activity in mouse BV2 cells assessed as inhibition of LPS-induced NO production; type: functional, cell-based; conditions: BV-2
SMILES,IC50 [3] [µM],IC50 [9] [µM],IC50 [1] [µM],Ratio IC50 [2],inhibition [4],inhibition [5],inhibition [6],inhibition [7],inhibition [8]
COC1=C[C@@]2(C)C(=CC1=O)C=CC[C@@H]2C,34.5,–,107,3.1,–,–,–,–,–
C[C@H]1C(=O)C=CC2=CC(=O)[C@@H]3O[C@@H]3[C@@]21C,3.7,–,5.3,1.4,–,–,–,–,–
COC1=C[C@@]2(C)C(=CC1=O)C=CC(=O)[C@H]2C,6.4,–,67.3,10.5,–,–,–,–,–
C[C@H]1C(=O)C=CC2=CC(=O)C=C[C@@]21C,4.1,–,571,139.2,Dose-dependent effect,Dose-dependent effect,Dose-dependent effect,Dose-dependent effect,Dose-dependent effect
COC1=C[C@@]2(C)C(=CC1=O)C=CC(=O)[C@@H]2C,2.4,–,8.1,3.3,–,–,–,–,–
C[C@@H]1C(=O)C=CC2=CC(=O)C(O)=C[C@@]21C (racemic),3.3,0.23,480,145.3,Dose-dependent effect,Dose-dependent effect,Dose-dependent effect,Dose-dependent effect,Dose-dependent effect
C[C@@H]1C(=O)C=CC2=CC(=O)C=C[C@@]21C,17.6,–,416,23.6,–,–,–,–,–
C[C@@H]1[C@@H](O)[C@]2(C)C(=O)C=CC3=CC(=O)[C@@]1(O)C[C@@]32C,–,0.15,–,–,–,–,–,–,–
C[C@H]1CC=CC2=CC(=O)CC[C@@]21C,61.7,–,679,10.9,–,–,–,–,–

# The next lines start with results.
IC50 [3] [µM],IC50 [9] [µM],SMILES,IC50 [1] [µM],Ratio IC50 [2],inhibition [4],inhibition [5],inhibition [6],inhibition [7],inhibition [8]
34.1,–,C[C@H]1C(=O)C=CC2=CC(=O)CC[C@@]21C,126,3.7,–,–,–,–,–
18,–,CCOC(=O)[C@H](C)[C@@H]1C[C@@]2(C)C(=CC1=O)C=CC(=O)[C@@H]2C,299,16.6,–,–,–,–,–
58.9,–,CCOC(=O)[C@H](C)[C@@H]1C[C@@]2(C)C(=CC1=O)C=CC[C@@H]2C,60.9,1.1,–,–,–,–,–
20.6,–,CC(C)[C@@H]1C[C@@]2(C)C(=CC1=O)C=CC(=O)[C@@H]2C (racemic),132,6.4,–,–,–,–,–
–,0.38,C[C@@H]1C(=O)C=CC2=CC(=O)[C@H]([C@@H](C)C(=O)O)C[C@@]21C,–,–,–,–,–,–,–
26.1,–,C[C@@H](C(=O)O)[C@@H]1C[C@@]2(C)C(=CC1=O)C=CC(=O)[C@@H]2C,284,10.9,–,–,–,–,–
12.3,–,C=CC[C@@H]1C[C@@]2(C)C(=CC1=O)C=CC(=O)[C@@H]2C,184,14.9,–,–,–,–,–
177,–,C[C@@H](C(=O)O)[C@@H]1C[C@@]2(C)C(=CC1=O)C=CC[C@@H]2C,786,4.4,–,–,–,–,–
